Source: PMC5384886 (International Journal for Parasitology: Drugs and Drug …, 2017)
Like-named read-outs stand apart in the source and are kept apart here.

Key:
[1] = Cytotoxicity assay on WI38 cells; format: cell-based, human; conditions: human, WI38 cells (human embryonic lung fibroblasts)
Procedure, shortened: (§1)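 WI38 cells harvested at log phase and seeded at 10 000/well in DMEM or MEM with 10% FBS and 1% penicillin-streptomycin. After 12 h adherence at 37 °C, 5% CO2, 2-fold dilutions (final 50 to 1.57 μM) were added in triplicate for 2 days. MTT read-out: 4 h, DMSO solubilisation, 490 nm. CC50 is the mean of two independent experiments. SI = CC50/IC50 for each Pf strain.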

[2] = tested on: human embryonic lung fibroblast WI38; experiment: Cytotoxicity assay on WI38 cells; format: cell-based; conditions: for SI CC50/IC50 (Pf3D7): CC50 WI38 / IC50 Pf3D7; for SI CC50/IC50 (PfDd2): CC50 WI38 / IC50 PfDd2
Procedure, shortened: as §1

[3] = tested on: juvenile S. japonicum (schistosomula); experiment: In vitro assay for drug effect on juvenile S. japonicum; format: cell-based, Schistosoma japonicum; conditions: 10 μg/mL
Procedure, shortened: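 Cercariae mechanically transformed to schistosomula and kept in RPMI 1640 with 5% FBS, 100 IU/mL penicillin and 100 μg/mL streptomycin at 37 °C, 5% CO2. 50 schistosomula/well exposed to compound at final 10 μg/mL for 72 h, in duplicate, with DMSO negative control. Activity, survival time, mortality and morphology scored microscopically at 12, 24, 48 and 72 h.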

[4] = tested on: Pf3D7 (chloroquine-sensitive) strain; experiment: In vitro P. falciparum whole cell assay; format: cell-based; conditions: Plasmodium falciparum, 72 h, read-out: Pf3D7 IC50
Procedure, shortened: (§2)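 Parasites synchronised to 95% ring stage with 5% sorbitol. Stocks: chloroquine in water, test compounds and dihydroartemisinin in DMSO, diluted in incomplete 1640 medium. Ring-stage cultures (1% parasitaemia, 2% haematocrit) exposed to serial dilutions for 72 h at 37 °C. Growth read by SYBR Green I fluorescence. IC50 from a sigmoidal growth fit.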

[5] = tested on: adult S. japonicum; experiment: In vitro assay for drug effect on adult S. japonicum; format: cell-based, Schistosoma japonicum; conditions: 72 h
Procedure, shortened: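 Adult worms taken from infected mice 34–38 days post-infection, perfused with ice-cold heparinised HBSS, rinsed three times. Kept in RPMI 1640 with 10% calf serum, penicillin, streptomycin and amphotericin B. Four worm pairs per well, 2 h preincubation at 37 °C, 5% CO2, then compound at final 10 or 5 μg/mL; DMSO control. Scored at 24, 48, 72 h; death = no sucker/body movement for 2 min.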

[6] = tested on: β-hematin formation; experiment: Inhibition assay of β-hematin formation; format: biochemical; conditions: for β-Hematin % Inhibition: at a concentration of 100 μM; for IC50: read-out: β-Hematin IC50
Procedure, shortened: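 NP-40 detergent-mediated β-hematin assay. Compound in DMSO plus NP-40 and water. Hematin was dissolved in DMSO (25 mM stock) and suspended in acetate buffer (pH 4.8; final 0.5 M). Incubated 4 h at 37 °C. Controls: DMSO (negative), chloroquine and amodiaquine (100 μM final). Pyridine-ferrichrome read-out: 5% v/v final pyridine, HEPES pH 7.4, extra acetone, 405 nm. % inhibition at 100 μM; IC50 from concentration series; triplicate, repeated twice.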

[7] = tested on: PfDd2 (chloroquine-resistant) strain; experiment: In vitro P. falciparum whole cell assay; format: cell-based; conditions: Plasmodium falciparum, 72 h, read-out: PfDd2 IC50
Procedure, shortened: as §2

Structure (SMILES)	CC50 at 2 days [1]	SI CC50/IC50 (Pf3D7) [2]	SI CC50/IC50 (PfDd2) [2]	Juvenile S. japonicum worm-killing [3]	IC50 [4]	Adult S. japonicum worm-killing ([5]; 5 μg/mL)	Adult S. japonicum worm-killing ([5]; 10 μg/mL)	β-Hematin % Inhibition [6]	IC50 [6]	IC50 [7]	IC50 ([6]; listed as chloroquine)
CCCCNC[C@@H](O)Cn1c2ccc(Cl)cc2c2cc(Cl)ccc21 [(R)-7, (R)-1-(butylamino)-3-(3,6-dichloro-9H-carbazol-9-yl)propan-2-ol]	7.69 µM	22	45	+	0.344 ± 0.054 µM	+	+	75.13%	119 ± 7.14 µM	0.172 ± 0.032 µM	
CCCCNC[C@H](O)Cn1c2ccc(Cl)cc2c2cc(Cl)ccc21 [(S)-7, (S)-1-(butylamino)-3-(3,6-dichloro-9H-carbazol-9-yl)propan-2-ol]	9.34 µM	24	83	+	0.378 ± 0.091 µM	+	+	80.09%	106 ± 8.42 µM	0.112 ± 0.03 µM	
CCN(CC)Cc1cc(Nc2ccnc3cc(Cl)ccc23)ccc1O [Amodiaquine, reference compound]								100%	15.9 ± 1.29 µM		
CCN(CC)CCCC(C)Nc1ccnc2cc(Cl)ccc12 (stereo not drawn) [Chloroquine, reference compound]					0.015 ± 0.008 µM			97.8%	61 ± 5.55 µM	0.231 ± 0.024 µM	61 µM
OC(CN1CCCC1)Cn1c2ccc(Cl)cc2c2cc(Cl)ccc21 (stereo not drawn) [Compound 3, 1-(3,6-Dichloro-9H-carbazol-9-yl)-3-(pyrrolidin-1-yl)propan-2-ol]					2.67 ± 0.87 µM		+	10.76%			
OC(CN1CCCCC1)Cn1c2ccc(Cl)cc2c2cc(Cl)ccc21 (stereo not drawn) [Compound 4, 1-(3,6-Dichloro-9H-carbazol-9-yl)-3-(piperidin-1-yl)propan-2-ol]							+				
OC(CN1CCOCC1)Cn1c2ccc(Cl)cc2c2cc(Cl)ccc21 (stereo not drawn) [Compound 5, 1-(3,6-Dichloro-9H-carbazol-9-yl)-3-morpholinopropan-2-ol]					1.29 ± 0.329 µM			0%			
CCCCCCNCC(O)Cn1c2ccc(Cl)cc2c2cc(Cl)ccc21 (stereo not drawn) [Compound 9, 1-(3,6-Dichloro-9H-carbazol-9-yl)-3-(hexylamino)propan-2-ol]	5.92 µM	22	126	+	0.274 ± 0.063 µM	±	+	81.85%	55 ± 5.87 µM	0.047 ± 0.01 µM	
CCCCCCCNCC(O)Cn1c2ccc(Cl)cc2c2cc(Cl)ccc21 (stereo not drawn) [Compound 10, 1-(3,6-Dichloro-9H-carbazol-9-yl)-3-(heptylamino)propan-2-ol]	5.14 µM	28	95	+	0.179 ± 0.044 µM	±	+	74.74%	91.6 ± 4.67 µM	0.054 ± 0.01 µM	
CCCCCCCCNCC(O)Cn1c2ccc(Cl)cc2c2cc(Cl)ccc21 (stereo not drawn) [Compound 11, 1-(3,6-Dichloro-9H-carbazol-9-yl)-3-(octylamino)propan-2-ol]	3.77 µM	29	70	+	0.132 ± 0.059 µM	±	+	50.59%	65.4 ± 4.9 µM	0.054 ± 0.006 µM	
C[C@H]1[C@@H](O)O[C@@H]2O[C@@]3(C)CC[C@H]4[C@H](C)CC[C@@H]1[C@@]24OO3 [Dihydroartemisinin, reference compound]										0.005 ± 0.0002 µM	
O=C(C1CCCCC1)N1CC(=O)N2CCc3ccccc3C2C1 (stereo not drawn) [Praziquantel, reference compound]						+	+				
